Tested on: U2OS
Test: Multiplex assay against U2OS
Type: toxicity, cell-based
Conditions: human
Method in brief: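 Values for tubulin, mitochondrial-mass and membrane-permeability phenotypes are per cents of cells with healthy nuclei. These cells were identified by CellPathfinder machine-learning gating of live cells that had been stained at seeding with Hoechst33342, BioTracker Green Microtubule Cytoskeleton Dye, MitoTracker Red and Annexin V Alexa Fluor 680 and imaged on a CQ1 microscope at 37°C and 5% CO2 after compound addition. The gating first set Hoechst high-intensity objects apart from normal cells, then split normal cells into healthy, pyknosed or fragmented nuclei, and pyknosed cells into mitotic or apoptotic.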

[1] = 12 h, 1 µM, compound concentration 1 uM, replicate 1
[2] = 12 h, 1 µM, compound concentration 1 uM, replicate 2
[3] = 12 h, 10 µM, compound concentration 10 uM, replicate 1
[4] = 12 h, 10 µM, compound concentration 10 uM, replicate 2
[5] = 24 h, 1 µM, compound concentration 1 uM, replicate 1
[6] = 24 h, 1 µM, compound concentration 1 uM, replicate 2
[7] = 24 h, 10 µM, compound concentration 10 uM, replicate 1
[8] = 24 h, 10 µM, compound concentration 10 uM, replicate 2
[9] = 48 h, 1 µM, compound concentration 1 uM, replicate 1
[10] = 48 h, 1 µM, compound concentration 1 uM, replicate 2
[11] = 48 h, 10 µM, compound concentration 10 uM, replicate 1
[12] = 48 h, 10 µM, compound concentration 10 uM, replicate 2

Cc1ccc(C(=O)Nc2cccc(C(F)(F)F)c2)cc1Nc1nc(-c2cccnc2)nc2c1cnn2C
Population Apoptotic (%) [1]: 41% | Population Fragmented Nuclei (%) [1]: 18% | Population Healthy Nuclei (%) [1]: 63% | Population Hoechst High Intensity Objects (%) [1]: 10% | Population Membrane Permeable-Phenotype (%) [1]: 8% | Population Mitochondria Different-Phenotype (%) [1]: 12% | Population Mitotic Cells (%) [1]: 58% | Population Normal (%) [1]: 89% | Population Pyknosed Nuclei (%) [1]: 18% | Population Tubulin-Different-Phenotype (%) [1]: 13% | Total Cell Count [1]: 151 | Population Apoptotic (%) [2]: 50% | Population Fragmented Nuclei (%) [2]: 14% | Population Healthy Nuclei (%) [2]: 73% | Population Hoechst High Intensity Objects (%) [2]: 3% | Population Membrane Permeable-Phenotype (%) [2]: 6% | Population Mitochondria Different-Phenotype (%) [2]: 25% | Population Mitotic Cells (%) [2]: 50% | Population Normal (%) [2]: 96% | Population Pyknosed Nuclei (%) [2]: 12% | Population Tubulin-Different-Phenotype (%) [2]: 14% | Total Cell Count [2]: 101 | Population Apoptotic (%) [3]: 69% | Population Fragmented Nuclei (%) [3]: 13% | Population Healthy Nuclei (%) [3]: 48% | Population Hoechst High Intensity Objects (%) [3]: 6% | Population Membrane Permeable-Phenotype (%) [3]: 53% | Population Mitochondria Different-Phenotype (%) [3]: 87% | Population Mitotic Cells (%) [3]: 30% | Population Normal (%) [3]: 93% | Population Pyknosed Nuclei (%) [3]: 38% | Population Tubulin-Different-Phenotype (%) [3]: 98% | Total Cell Count [3]: 147 | Population Apoptotic (%) [4]: 61% | Population Fragmented Nuclei (%) [4]: 18% | Population Healthy Nuclei (%) [4]: 42% | Population Hoechst High Intensity Objects (%) [4]: 8% | Population Membrane Permeable-Phenotype (%) [4]: 78% | Population Mitochondria Different-Phenotype (%) [4]: 92% | Population Mitotic Cells (%) [4]: 38% | Population Normal (%) [4]: 91% | Population Pyknosed Nuclei (%) [4]: 39% | Population Tubulin-Different-Phenotype (%) [4]: 100% | Total Cell Count [4]: 66 | Population Apoptotic (%) [5]: 42% | Population Fragmented Nuclei (%) [5]: 10% | Population Healthy Nuclei (%) [5]: 75% | Population Hoechst High Intensity Objects (%) [5]: 9% | Population Membrane Permeable-Phenotype (%) [5]: 2% | Population Mitochondria Different-Phenotype (%) [5]: 14% | Population Mitotic Cells (%) [5]: 57% | Population Normal (%) [5]: 90% | Population Pyknosed Nuclei (%) [5]: 13% | Population Tubulin-Different-Phenotype (%) [5]: 8% | Total Cell Count [5]: 153 | Population Apoptotic (%) [6]: 27% | Population Fragmented Nuclei (%) [6]: 12% | Population Healthy Nuclei (%) [6]: 72% | Population Hoechst High Intensity Objects (%) [6]: 3% | Population Membrane Permeable-Phenotype (%) [6]: 7% | Population Mitochondria Different-Phenotype (%) [6]: 29% | Population Mitotic Cells (%) [6]: 72% | Population Normal (%) [6]: 96% | Population Pyknosed Nuclei (%) [6]: 14% | Population Tubulin-Different-Phenotype (%) [6]: 16% | Total Cell Count [6]: 101 | Population Healthy Nuclei (%) [7]: 16% | Population Hoechst High Intensity Objects (%) [7]: 4% | Population Membrane Permeable-Phenotype (%) [7]: 80% | Population Mitochondria Different-Phenotype (%) [7]: 100% | Population Mitotic Cells (%) [7]: 10% | Population Normal (%) [7]: 95% | Population Pyknosed Nuclei (%) [7]: 57% | Total Cell Count [7]: 166 | Population Apoptotic (%) [8]: 90% | Population Fragmented Nuclei (%) [8]: 26% | Population Healthy Nuclei (%) [8]: 11% | Population Hoechst High Intensity Objects (%) [8]: 20% | Population Membrane Permeable-Phenotype (%) [8]: 100% | Population Mitochondria Different-Phenotype (%) [8]: 75% | Population Mitotic Cells (%) [8]: 9% | Population Normal (%) [8]: 79% | Population Pyknosed Nuclei (%) [8]: 61% | Population Tubulin-Different-Phenotype (%) [8]: 100% | Total Cell Count [8]: 77 | Population Apoptotic (%) [9]: 58% | Population Fragmented Nuclei (%) [9]: 11% | Population Healthy Nuclei (%) [9]: 80% | Population Hoechst High Intensity Objects (%) [9]: 4% | Population Membrane Permeable-Phenotype (%) [9]: 6% | Population Mitochondria Different-Phenotype (%) [9]: 22% | Population Mitotic Cells (%) [9]: 41% | Population Normal (%) [9]: 95% | Population Pyknosed Nuclei (%) [9]: 8% | Population Tubulin-Different-Phenotype (%) [9]: 10% | Total Cell Count [9]: 140 | Population Apoptotic (%) [10]: 70% | Population Fragmented Nuclei (%) [10]: 7% | Population Healthy Nuclei (%) [10]: 78% | Population Hoechst High Intensity Objects (%) [10]: 10% | Population Membrane Permeable-Phenotype (%) [10]: 11% | Population Mitochondria Different-Phenotype (%) [10]: 29% | Population Mitotic Cells (%) [10]: 30% | Population Normal (%) [10]: 89% | Population Pyknosed Nuclei (%) [10]: 14% | Population Tubulin-Different-Phenotype (%) [10]: 22% | Total Cell Count [10]: 93 | Population Apoptotic (%) [11]: 96% | Population Fragmented Nuclei (%) [11]: 35% | Population Healthy Nuclei (%) [11]: 10% | Population Hoechst High Intensity Objects (%) [11]: 10% | Population Membrane Permeable-Phenotype (%) [11]: 100% | Population Mitochondria Different-Phenotype (%) [11]: 100% | Population Mitotic Cells (%) [11]: 3% | Population Normal (%) [11]: 90% | Population Pyknosed Nuclei (%) [11]: 54% | Population Tubulin-Different-Phenotype (%) [11]: 100% | Total Cell Count [11]: 219 | Population Apoptotic (%) [12]: 100% | Population Fragmented Nuclei (%) [12]: 25% | Population Healthy Nuclei (%) [12]: 21% | Population Hoechst High Intensity Objects (%) [12]: 28% | Population Mitotic Cells (%) [12]: 0% | Population Normal (%) [12]: 71% | Population Pyknosed Nuclei (%) [12]: 53% | Total Cell Count [12]: 77

From ChEMBL document CHEMBL4689842, “EUbOPEN Chemogenomics Library wave 1” (2021)
